Source: ChEMBL document CHEMBL2321839, “Novel limonene and citral based 2,5-disubstituted-1,3,4-oxadiazoles: a natural product coupled approach to semicarbazones for antiepileptic activity” (Bioorg Med Chem Lett, 2013)
Active and inactive are the calls of the source. No cut-off for these calls is given here.

Assays:
[1] = test system: Mus musculus; test: Antiepileptic activity in ip dosed Swiss albino mouse assessed as protection against scPTZ-induced seizures after 4 hrs; assay type: functional; conditions: read-out: MED
Summary of the method: (§1)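 Male Swiss albino mice (18–25 g), compounds given ip at 30, 100 and 300 mg/kg. Seizures induced by maximal electroshock (MES) or subcutaneous pentylenetetrazole (scPTZ). Protection scored at 0.5 and 4.0 h after dosing.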

[2] = test system: Rattus norvegicus; test: Antiepileptic activity in Wistar rat assessed as protection against scSTY-induced seizures at 300 mg/kg, ip measured after 0.5 hrs; assay type: functional, organism-based; set-up: dose 300 mg/kg
Summary of the method: (§2)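 Male Wistar rats (100–150 g), compounds given ip at 30, 100 and 300 mg/kg. Seizures induced by subcutaneous strychnine (scSTY). Activity read 0.5 and 4.0 h after dosing. Reported as the minimal dose active in at least half of the animals; a dash means no activity at 300 mg/kg.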

[3] = test system: Mus musculus; test: Antiepileptic activity in Swiss albino mouse assessed as protection against maximal-electric shock-induced seizures at 300 mg/kg, ip measured after 4 hrs; assay type: functional, organism-based; set-up: dose 300 mg/kg; summary of the method: as §1
[4] = test system: Mus musculus; test: Antiepileptic activity in Swiss albino mouse assessed as protection against scPTZ-induced seizures at 300 mg/kg, ip measured after 0.5 hrs; assay type: functional, organism-based; set-up: dose 300 mg/kg; summary of the method: as §1
[5] = test system: Mus musculus; test: Antiepileptic activity in Swiss albino mouse assessed as protection against maximal-electric shock-induced seizures at 300 mg/kg, ip measured after 0.5 hrs; assay type: functional, organism-based; set-up: dose 300 mg/kg; summary of the method: as §1
[6] = test system: Rattus norvegicus; test: Antiepileptic activity in Wistar rat assessed as protection against scSTY-induced seizures at 300 mg/kg, ip measured after 4 hrs; assay type: functional, organism-based; set-up: dose 300 mg/kg; summary of the method: as §2
[7] = test system: Mus musculus; test: Neurotoxicity against ip dosed Swiss albino mouse after 0.5 hrs by rotarod test; assay type: toxicity, organism-based; conditions: in vivo
Summary of the method: (§3)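 Acute neurotoxicity tested by rotorod in male Swiss albino mice (18–25 g) given 30, 100 or 300 mg/kg ip. Read at 0.5 and 4.0 h post-dose. Result is the minimal dose causing toxicity in half or more of the animals; a dash means none up to 300 mg/kg.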

[8] = test system: Mus musculus; test: Antiepileptic activity in Swiss albino mouse assessed as protection against scPTZ-induced seizures at 300 mg/kg, ip measured after 4 hrs; assay type: functional, organism-based; set-up: dose 300 mg/kg; summary of the method: as §1
[9] = test system: Mus musculus; test: Neurotoxicity against Swiss albino mouse by rotarod test at 300 mg/kg, ip after 0.5 hrs; assay type: toxicity, organism-based; set-up: dose 300 mg/kg, route intraperitoneal; conditions: in vivo; summary of the method: as §3
[10] = test system: Mus musculus; test: Neurotoxicity against ip dosed Swiss albino mouse after 4 hrs by rotarod test; assay type: toxicity, organism-based; conditions: in vivo; summary of the method: as §3
[11] = test system: Mus musculus; test: Antiepileptic activity in ip dosed Swiss albino mouse assessed as protection against maximal-electric shock-induced seizures after 4 hrs; assay type: functional; conditions: read-out: MED; summary of the method: as §1
[12] = test system: Mus musculus; test: Antiepileptic activity in ip dosed Swiss albino mouse assessed as protection against maximal-electric shock-induced seizures after 0.5 hrs; assay type: functional; conditions: read-out: MED; summary of the method: as §1
[13] = test system: Mus musculus; test: Neurotoxicity against Swiss albino mouse by rotarod test at 300 mg/kg, ip after 4 hrs; assay type: toxicity, organism-based; set-up: dose 300 mg/kg, route intraperitoneal; conditions: in vivo; summary of the method: as §3
[14] = test system: Rattus norvegicus; test: Antiepileptic activity in ip dosed Wistar rat assessed as protection against scSTY-induced seizures after 4 hrs; assay type: functional; conditions: read-out: MED; summary of the method: as §2
[15] = test system: Rattus norvegicus; test: Antiepileptic activity in Wistar rat assessed as GABA level in midbrain per 100 mg at 100 mg/kg ip after 2 hrs (reference value: 35.42 +/- 2.14 ug); assay type: functional; conditions: route intraperitoneal
[16] = test system: Rattus norvegicus; test: Antiepileptic activity in Wistar rat assessed as GABA level in medulla oblangata per 100 mg at 100 mg/kg ip after 2 hrs (reference value: 31.86 +/- 4.65 ug); assay type: functional, Medulla oblongata; conditions: route intraperitoneal
[17] = test system: Rattus norvegicus; test: Antiepileptic activity in Wistar rat assessed as GABA level in cerebellum per 100 mg at 100 mg/kg ip after 2 hrs (reference value: 23.48+/- 2.48 ug); assay type: functional; conditions: route intraperitoneal
[18] = test system: Rattus norvegicus; test: Neurotoxicity in Wistar rat at 30 mg/kg, po measured at 2 hrs by rotarod test; assay type: toxicity, organism-based; set-up: dose 30 mg/kg, route oral; conditions: in vivo
Summary of the method: (§4)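 Neurotoxicity assessed in Wistar rats (100–150 g) after a 30 mg/kg oral dose, read at 0.25, 0.5, 1, 2 and 4 h.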

[19] = test system: Rattus norvegicus; test: Antiepileptic activity in Wistar rat assessed as protection against maximal electric shock-induced seizures at 30 mg/kg, po measured at 1 hr; assay type: functional
Summary of the method: (§5)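 Single oral dose of 30 mg/kg in Wistar rats (100–150 g), tested by MES challenge at 0.25, 0.5, 1, 2 and 4 h.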

[20] = test system: Rattus norvegicus; test: Neurotoxicity in Wistar rat at 30 mg/kg, po measured at 0.25 hrs by rotarod test; assay type: toxicity, organism-based; set-up: dose 30 mg/kg, route oral; conditions: in vivo; summary of the method: as §4
[21] = test system: Rattus norvegicus; test: Antiepileptic activity in Wistar rat assessed as protection against maximal electric shock-induced seizures at 30 mg/kg, po measured at 0.25 hrs; assay type: functional; summary of the method: as §5
[22] = test system: Rattus norvegicus; test: Neurotoxicity in Wistar rat at 30 mg/kg, po measured at 0.5 hrs by rotarod test; assay type: toxicity, organism-based; set-up: dose 30 mg/kg, route oral; conditions: in vivo; summary of the method: as §4
[23] = test system: Rattus norvegicus; test: Neurotoxicity in Wistar rat at 30 mg/kg, po measured at 1 hr by rotarod test; assay type: toxicity, organism-based; set-up: dose 30 mg/kg, route oral; conditions: in vivo; summary of the method: as §4
[24] = test system: Rattus norvegicus; test: Neurotoxicity in Wistar rat at 30 mg/kg, po measured at 4 hrs by rotarod test; assay type: toxicity, organism-based; set-up: dose 30 mg/kg, route oral; conditions: in vivo; summary of the method: as §4
[25] = test system: Rattus norvegicus; test: Antiepileptic activity in Wistar rat assessed as protection against maximal electric shock-induced seizures at 30 mg/kg, po measured at 2 hrs; assay type: functional; summary of the method: as §5
[26] = test system: Rattus norvegicus; test: Antiepileptic activity in Wistar rat assessed as protection against maximal electric shock-induced seizures at 30 mg/kg, po measured at 4 hrs; assay type: functional; summary of the method: as §5
[27] = test system: Rattus norvegicus; test: Antiepileptic activity in Wistar rat assessed as protection against maximal electric shock-induced seizures at 30 mg/kg, po measured at 0.5 hrs; assay type: functional; summary of the method: as §5

| Structure (SMILES) | minimal effective dose [1] | Activity [2] | Activity [4] | Activity [5] | Activity [6] | Activity [8] | Activity [9] | minimal effective dose [11] | Activity [13] | minimal effective dose [14] | further results |
| --- | --- | --- | --- | --- | --- | --- | --- | --- | --- | --- | --- |
| CC(C)=CC/C=C(/C)C/C=N/NC(=O)Nc1nnc(-c2ccccc2O)o1 | 300 mg/kg | inactive | inactive | inactive | inactive |  |  |  |  |  | Activity [3]: inactive; MTC [7]: 300 mg/kg |
| C=C(C)[C@@H]1CC=C(C)/C(=N/NC(=O)Nc2nnc(-c3ccccc3)o2)C1 |  | inactive | inactive | inactive | inactive | inactive | Non-toxic | 300 mg/kg |  |  | MTC [10]: 300 mg/kg |
| C=C(C)[C@@H]1CC=C(C)/C(=N/NC(=O)Nc2nnc(-c3ccccc3O)o2)C1 |  | inactive | inactive | inactive | inactive | inactive | Non-toxic | 300 mg/kg |  |  | MTC [10]: 300 mg/kg |
| CC(C)=CC/C=C(/C)C/C=N/NC(=O)Nc1nnc(-c2ccc(Cl)cc2)o1 |  | inactive | inactive |  | inactive | inactive | Non-toxic | 300 mg/kg | Non-toxic |  | minimal effective dose [12]: 100 mg/kg |
| CC(C)=CC/C=C(/C)C/C=N/NC(=O)Nc1nnc(-c2ccc(F)cc2)o1 | 300 mg/kg | inactive | inactive | inactive | inactive |  | Non-toxic | 300 mg/kg |  |  |  |
| C=C(C)[C@@H]1CC=C(C)/C(=N/NC(=O)Nc2nnc(-c3ccc(Cl)cc3)o2)C1 | 300 mg/kg | inactive | inactive |  |  |  | Non-toxic | 300 mg/kg | Non-toxic | 300 mg/kg | minimal effective dose [12]: 100 mg/kg |
| CC(C)=CC/C=C(/C)C/C=N/NC(=O)Nc1nnc(-c2ccccc2)o1 |  | inactive | inactive | inactive | inactive | inactive | Non-toxic |  |  |  | Activity [3]: inactive; MTC [10]: 300 mg/kg |
| CC(C)=CC/C=C(/C)C/C=N/NC(=O)Nc1nnc(-c2ccc(O)cc2)o1 | 300 mg/kg | inactive | inactive | inactive |  |  | Non-toxic | 300 mg/kg | Non-toxic | 300 mg/kg | Activity [15]: 52.82 µg; Activity [16]: 34.42 µg; Activity [17]: 28.25 µg |
| C=C(C)[C@@H]1CC=C(C)/C(=N/NC(=O)Nc2nnc(-c3cccc(O)c3)o2)C1 | 300 mg/kg | inactive | inactive | inactive | inactive |  |  |  | Non-toxic |  | Activity [3]: inactive; MTC [7]: 300 mg/kg |
| C=C(C)[C@@H]1CC=C(C)/C(=N/NC(=O)Nc2nnc(-c3ccc(O)cc3)o2)C1 | 300 mg/kg | inactive | inactive |  |  |  | Non-toxic | 300 mg/kg | Non-toxic | 300 mg/kg | minimal effective dose [12]: 100 mg/kg; Activity [18]: 0%; Activity [15]: 47.42 µg; Activity [16]: 43.48 µg; Activity [19]: 25%; Activity [20]: Non-toxic; Activity [21]: 25%; Activity [22]: Non-toxic; Activity [23]: Non-toxic; Activity [24]: Non-toxic; Activity [17]: 30.64 µg; Activity [25]: 0%; Activity [26]: 50%; Activity [27]: 0% |
| C=C(C)[C@@H]1CC=C(C)/C(=N/NC(=O)Nc2nnc(-c3ccc(OC)cc3)o2)C1 | 300 mg/kg | inactive | inactive | inactive |  |  | Non-toxic | 300 mg/kg | Non-toxic | 300 mg/kg |  |
| COc1ccc(-c2nnc(NC(=O)N/N=C/C/C(C)=C\CC=C(C)C)o2)cc1 |  | inactive | inactive | inactive |  | inactive | Non-toxic |  | Non-toxic | 300 mg/kg | Activity [3]: inactive |
| CC(C)=CC/C=C(/C)C/C=N/NC(=O)Nc1nnc(-c2ccc([N+](=O)[O-])cc2)o1 | 300 mg/kg | inactive | inactive |  |  |  | Non-toxic | 300 mg/kg | Non-toxic | 300 mg/kg | minimal effective dose [12]: 100 mg/kg; Activity [18]: Non-toxic; Activity [15]: 62.56 µg; Activity [16]: 36.72 µg; Activity [19]: 25%; Activity [20]: Non-toxic; Activity [21]: 50%; Activity [22]: Non-toxic; Activity [23]: Non-toxic; Activity [24]: Non-toxic; Activity [17]: 32.04 µg; Activity [25]: 25%; Activity [26]: 50%; Activity [27]: 0% |
| CC(C)=CC/C=C(/C)C/C=N/NC(=O)Nc1nnc(-c2cccc(O)c2)o1 |  | inactive | inactive | inactive | inactive | inactive |  |  | Non-toxic |  | Activity [3]: inactive; MTC [7]: 300 mg/kg |
| C=C(C)[C@@H]1CC=C(C)/C(=N/NC(=O)Nc2nnc(-c3ccc(C)cc3)o2)C1 |  | inactive | inactive | inactive | inactive | inactive |  | 300 mg/kg | Non-toxic |  | MTC [7]: 300 mg/kg |
| CC(C)=CC/C=C(/C)C/C=N/NC(=O)Nc1nnc(-c2ccc(C)cc2)o1 |  | inactive | inactive | inactive | inactive | inactive | Non-toxic | 300 mg/kg | Non-toxic |  | MTC [10]: 300 mg/kg |
| O=C1NC(=O)C(c2ccccc2)(c2ccccc2)N1 [PHENYTOIN] |  | inactive | inactive |  |  | inactive |  | 30 mg/kg |  | 100 mg/kg | minimal effective dose [12]: 30 mg/kg; Activity [18]: Non-toxic; MTC [10]: 100 mg/kg; Activity [19]: 50%; Activity [20]: Non-toxic; Activity [21]: 75%; Activity [22]: Non-toxic; Activity [23]: Non-toxic; Activity [24]: Non-toxic; Activity [25]: 75%; Activity [26]: 0%; Activity [27]: 50%; MTC [7]: 100 mg/kg |
